The record followed here is ChEMBL document CHEMBL4257518, “Inhibition of O-GlcNAc transferase (OGT) by peptidic hybrids” (Medchemcomm, 2018).

The source made the active and inactive calls. The calls are words filed in the database; no cut-off is given here. Side chains are listed from the residue outwards. Peptide text beside a SMILES is read from it. * marks the point of attachment. X3 = O=c1ccn([C@@H]2O[C@H](COCCOCCN*)[C@@H](O)[C@H]2O)c(=O)[nH]1; X2 = O=c1ccn([C@@H]2O[C@H](COCCN*)[C@@H](O)[C@H]2O)c(=O)[nH]1; X1 = O=c1ccn([C@@H]2O[C@H](CN*)[C@@H](O)[C@H]2O)c(=O)[nH]1; X4 = O=C(c1cc(=O)[nH]c2ccccc12)*; 4Amb = NCc1ccc(C(=O)O)cc1

One test has as its target T1, UDP-N-acetylglucosamine--peptide N-acetylglucosaminyltransferase 110 kDa subunit (Homo sapiens) (UniProt O15294).
T1 sequence (whole entry): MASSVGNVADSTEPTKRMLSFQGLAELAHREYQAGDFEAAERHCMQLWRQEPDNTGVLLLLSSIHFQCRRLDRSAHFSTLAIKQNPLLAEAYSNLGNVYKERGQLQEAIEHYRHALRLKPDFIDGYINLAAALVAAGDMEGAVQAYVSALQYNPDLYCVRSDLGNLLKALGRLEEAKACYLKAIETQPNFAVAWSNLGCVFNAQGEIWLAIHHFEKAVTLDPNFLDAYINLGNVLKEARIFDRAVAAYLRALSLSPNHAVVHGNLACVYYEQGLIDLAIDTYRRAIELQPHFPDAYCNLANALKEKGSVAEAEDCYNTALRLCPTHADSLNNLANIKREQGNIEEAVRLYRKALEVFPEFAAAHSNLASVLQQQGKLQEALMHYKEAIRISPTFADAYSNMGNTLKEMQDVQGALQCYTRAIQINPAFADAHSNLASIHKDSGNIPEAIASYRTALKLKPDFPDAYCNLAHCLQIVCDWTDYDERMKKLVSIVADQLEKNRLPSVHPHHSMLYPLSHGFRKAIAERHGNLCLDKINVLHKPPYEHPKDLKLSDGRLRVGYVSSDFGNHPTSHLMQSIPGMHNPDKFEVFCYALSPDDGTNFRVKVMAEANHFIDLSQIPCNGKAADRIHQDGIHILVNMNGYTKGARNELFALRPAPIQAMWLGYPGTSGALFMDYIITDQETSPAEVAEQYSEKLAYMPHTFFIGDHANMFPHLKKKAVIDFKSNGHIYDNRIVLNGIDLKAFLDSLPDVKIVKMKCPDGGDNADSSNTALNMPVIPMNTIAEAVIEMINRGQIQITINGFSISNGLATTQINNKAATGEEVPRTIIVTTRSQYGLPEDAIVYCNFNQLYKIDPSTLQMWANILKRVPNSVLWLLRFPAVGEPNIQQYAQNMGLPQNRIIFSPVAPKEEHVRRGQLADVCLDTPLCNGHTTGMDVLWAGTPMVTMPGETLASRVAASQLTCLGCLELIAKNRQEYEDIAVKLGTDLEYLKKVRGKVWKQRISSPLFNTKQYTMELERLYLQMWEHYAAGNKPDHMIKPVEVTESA
Nature of the test: Competitive inhibition of OGT (unknown origin) at 0.5 mM in presence of RBL_2_410_422 peptide by microarray analysis. In short, it runs like this:
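Peptide microarray with immobilized RBL-2_410–422 as OGT acceptor; inhibitor peptide present at 0.5 mM, water in parallel control. O-GlcNAcylation followed in real time by FITC-labelled antibody binding to O-GlcNAcylated RBL-2_410–422.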
As to H-KENSPCVTPVATA-OH, the inhibition entry was “Active”.

Another test deals with T2, UDP-N-acetylglucosamine--peptide N-acetylglucosaminyltransferase 110 kDa subunit (Homo sapiens, UniProt O15294).
T2 sequence (O15294 whole entry): T1 sequence (whole entry)
Nature of the test: Inhibition of OGT (unknown origin) using UDP-GlcNAc as substrate measured after 2 hrs by UDP-Glo luminescence assay.
H-CVTPVATA-NH2 showed a concentration for half-maximal inhibition (IC50) of 385 µM.
On to `CC(C)[C@H](NC(=O)[C@@H](N)CS)C(=O)N[C@H](C(=O)N1CCC[C@H]1C(=O)N[C@H](C(=O)N[C@@H](CCCCNC(=O)c1ccc(CNC(=O)c2cc(=O)[nH]c3ccccc23)cc1)C(=O)N[C@H](C(=O)N[C@@H](C)C(N)=O)[C@@H](C)O)C(C)C)[C@@H](C)O` (H-CVTPVK([4Amb-X4])TA-NH2), for which the IC50 amounted to 117 µM.
The molecule `CC(C)[C@H](NC(=O)[C@@H](N)CS)C(=O)N[C@H](C(=O)N1CCC[C@H]1C(=O)N[C@H](C(=O)N[C@@H](CCC(=O)NC[C@H]1O[C@@H](n2ccc(=O)[nH]c2=O)[C@H](O)[C@@H]1O)C(=O)N[C@H](C(=O)N[C@@H](C)C(N)=O)[C@@H](C)O)C(C)C)[C@@H](C)O` (H-CVTPVE(X1)TA-NH2) had an IC50 of 297 µM.
As to `CC(C)[C@H](NC(=O)[C@@H](N)CS)C(=O)N[C@H](C(=O)N1CCC[C@H]1C(=O)N[C@H](C(=O)N[C@@H](CCC(=O)NCCOC[C@H]1O[C@@H](n2ccc(=O)[nH]c2=O)[C@H](O)[C@@H]1O)C(=O)N[C@H](C(=O)N[C@@H](C)C(N)=O)[C@@H](C)O)C(C)C)[C@@H](C)O` (H-CVTPVE(X2)TA-NH2), the IC50 was over 1000 µM.
On to H-RVPSAQS-NH2, for which the IC50 amounted to 193 µM.
In turn, `CC(C)[C@H](NC(=O)[C@@H](N)CCCNC(=N)N)C(=O)N1CCC[C@H]1C(=O)N[C@@H](CO)C(=O)N[C@@H](CCC(=O)NCCOC[C@H]1O[C@@H](n2ccc(=O)[nH]c2=O)[C@H](O)[C@@H]1O)C(=O)N[C@@H](CCC(N)=O)C(=O)N[C@@H](CO)C(N)=O` (H-RVPSE(X2)QS-NH2) showed an IC50 of over 1000 µM.
In turn, `CC(C)[C@H](NC(=O)[C@@H](N)CCCNC(=N)N)C(=O)N1CCC[C@H]1C(=O)N[C@@H](CO)C(=O)N[C@@H](CCC(=O)NC[C@H]1O[C@@H](n2ccc(=O)[nH]c2=O)[C@H](O)[C@@H]1O)C(=O)N[C@@H](CCC(N)=O)C(=O)N[C@@H](CO)C(N)=O` (H-RVPSE(X1)QS-NH2) gave a half-maximal inhibitory concentration (IC50) of over 1000 µM.
Regarding `CC(C)[C@H](NC(=O)[C@@H](N)CS)C(=O)N[C@H](C(=O)N1CCC[C@H]1C(=O)N[C@H](C(=O)N[C@@H](CCC(=O)NCCOCCOC[C@H]1O[C@@H](n2ccc(=O)[nH]c2=O)[C@H](O)[C@@H]1O)C(=O)N[C@H](C(=O)N[C@@H](C)C(N)=O)[C@@H](C)O)C(C)C)[C@@H](C)O` (H-CVTPVE(X3)TA-NH2), the IC50 was 493 µM.

The next test concerns the target T1, UDP-N-acetylglucosamine--peptide N-acetylglucosaminyltransferase 110 kDa subunit (Homo sapiens). Nature of the test: Inhibition of OGT (unknown origin) at 1 mM using UDP-GlcNAc as substrate measured after 2 hrs by UDP-Glo luminescence assay relative to control. In short, it runs like this:
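Single-point OGT inhibition at 1 mM, read by UDP-Glo glycosyltransferase assay (UDP released from UDP-GlcNAc donor).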
`O=C(O)CCNC(=O)c1cc(=O)[nH]c2ccccc12` registered an inhibition of 90%.
For the molecule `CCNC(=O)CCNC(=O)c1ccc(NC(=O)c2cc(=O)[nH]c3ccccc23)cc1`, the inhibition is 90%.
Same read-out and setting: with `CCOC(=O)c1ccc(CNC(=O)c2cc(=O)[nH]c3ccccc23)cc1` the figure was 90%.
In turn, `O=C(O)CCCNC(=O)c1cc(=O)[nH]c2ccccc12` gave an inhibition of 90%.
In the case of `O=C(O)c1ccc(CNC(=O)c2cc(=O)[nH]c3ccccc23)cc1`, the inhibition came to 90%.
For `O=C(O)CCNC(=O)c1ccc(NC(=O)c2cc(=O)[nH]c3ccccc23)cc1`, the inhibition amounted to 90%.
Molecule `CCOC(=O)CCCNC(=O)c1cc(=O)[nH]c2ccccc12` registered an inhibition of 90%.
Molecule `Nc1ccc(CNC(=O)c2cc(=O)[nH]c3ccccc23)cc1` yielded an inhibition of 90%.
As to `O=C(NCc1ccccc1)c1cc(O)nc2ccccc12`, the inhibition stood at 90%.
Molecule `COc1ccc(CNC(=O)c2cc(=O)[nH]c3ccccc23)cc1OC` registered an inhibition of 90%.
`CCc1nnc(NC(=O)c2cc(=O)[nH]c3ccccc23)s1` had an inhibition of 90%.
`NS(=O)(=O)c1ccc(CNC(=O)c2cc(O)nc3ccccc23)cc1` had an inhibition of 90%.
`CC(C)(C)OC(=O)CCNC(=O)c1cc(=O)[nH]c2ccccc12` returned an inhibition of 90%.
Consider `O=C(O)c1cc(O)nc2ccccc12`, for which the inhibition is 90%.
The molecule `O=C(NCc1ccccc1Cl)c1cc(O)nc2ccccc12` returned an inhibition of 90%.
Take `O=C(NCC1CCC(C(=O)O)CC1)c1cc(=O)[nH]c2ccccc12` (stereo unspecified): the inhibition stood at 90%.
Molecule `O=C(NCc1ccc2c(c1)OCCO2)c1cc(=O)[nH]c2ccccc12` showed an inhibition of 90%.
On the same count and under the same terms, next, `CC(C)(C)OC(=O)CNC(=O)c1cc(=O)[nH]c2ccccc12`: 90%; `Nc1ccccc1CNC(=O)c1cc(=O)[nH]c2ccccc12`: 90%; `CCOC(=O)C1CCC(CNC(=O)c2cc(=O)[nH]c3ccccc23)CC1` (stereo unspecified): 90%.
Consider `COc1ccc(CNC(=O)c2cc(=O)[nH]c3ccccc23)cc1`, for which the inhibition came out at 90%.
`O=C(O)CNC(=O)c1cc(=O)[nH]c2ccccc12` displayed an inhibition of 90%.

A word on the inhibition: it is how much of the control response was suppressed. What is called IC50 is the concentration that inhibits the measured activity by half. A high value points to weaker potency.
